Drawing on ChEMBL document CHEMBL1140413, “Synthesis and in vitro evaluation of inhibitors of intestinal cholesterol absorption” (2005), this text covers ED50 and inhibition for 25 molecules.

In the first assay the test system is Cricetinae gen. sp. The assay is described as follows: Effective dose required for reduction of liver cholesterol ester using 7-day cholesterol-fed hamster model. The assay is classed as functional. The note with it: 168 h.
The term ED50 denotes the dose that gives a 50% effect, or the effect in half of the subjects. `O=C1[C@H](CC[C@H](O)c2ccc(F)cc2)[C@@H](c2ccc(O)cc2)N1c1ccc(F)cc1` [EZETIMIBE] came in with an ED50 of 0.04 mg/kg/day.

`COc1ccc([C@@H]2[C@@H](CCCc3ccccc3)C(=O)N2c2ccc(OC)cc2)cc1` [SCH-48461] returned an ED50 of 2.2 mg/kg/day.

The species named for a further assay is Oryctolagus cuniculus. As to the kind of experiment: Percent inhibition against cholesterol absorption in brush border membrane vesicle using rabbit small intestine at concentration of 6 uM. In kind it is functional.
Settings: not given
The method in brief: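 Cholesterol uptake into brush border membrane vesicles prepared from rabbit whole small intestine, with membrane receptors left intact. Test compounds at a nominal 6 µM; read-out is % inhibition of cholesterol uptake. Average standard deviations ±3% inhibition.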
In general, inhibition refers to the relative decrease from the control value, in per cent. Regarding `COC1OC(CS(=O)(=O)Oc2ccc([C@@H]3[C@@H](CCC(O)c4ccc(F)cc4)CN3c3ccc(F)cc3)cc2)C(O)C(O)C1O` (stereo partly specified), the inhibition was determined as 27%.

On to `O=C1[C@H](CCCc2ccc(F)cc2)[C@@H](c2ccc(O[C@@H]3O[C@H](CO)[C@@H](O[C@@H]4O[C@H](CO)[C@@H](O)[C@@H](O)[C@H]4O)[C@@H](O)[C@H]3O)cc2)N1c1ccc(F)cc1`, for which the inhibition came out at 3%.

As to `O=C1[C@H](CC[C@H](O)c2ccc(F)cc2)[C@@H](c2ccc(O)cc2)N1c1ccc(F)cc1` [EZETIMIBE], the inhibition was 16%.

With `CS(=O)(=O)Oc1ccc(C[C@@H](CCC(O)c2ccc(F)cc2)CNc2ccc(F)cc2)cc1` (stereo partly specified), the inhibition is -2%.

Take `CO[C@H]1O[C@@H](COc2ccc([C@@H]3[C@@H](CC[C@H](O)c4ccc(F)cc4)C(=O)N3c3ccc(F)cc3)cc2)[C@@H](O)[C@H](O)[C@@H]1O`: the inhibition worked out at 13%.

For `CS(=O)(=O)Oc1ccc([C@@H]2[C@@H](CCC(O)c3ccc(F)cc3)C(=O)N2c2ccc(F)cc2)cc1` (stereo partly specified), the inhibition is 30%.

Take `O=C1[C@H](CCC(O)c2ccc(F)cc2)[C@@H](c2ccc(OS(=O)(=O)CC3OC(CO)C(O)C(O)C3O)cc2)N1c1ccc(F)cc1` (stereo partly specified): the inhibition stood at 15%.

With `O=C1[C@H](CCCc2ccccc2)[C@@H](c2ccccc2)N1c1ccc(F)cc1` (racemic), the inhibition was found to be 2%.

In the case of `O=C(O)[C@H]1O[C@@H](Oc2ccc([C@@H]3[C@@H](CCC(O)c4ccc(F)cc4)C(=O)N3c3ccc(F)cc3)cc2)[C@H](O)[C@H](O)[C@@H]1O` (stereo partly specified), the inhibition stood at 19%.

For the molecule `O=S(=O)(Oc1ccc([C@@H]2[C@@H](CCC(O)c3ccc(F)cc3)CN2c2ccc(F)cc2)cc1)c1ccccc1` (stereo partly specified), the inhibition was 19%.

As to `O=C1[C@H](CC[C@H](O)c2ccc(F)cc2)[C@@H](c2ccc(OC[C@@H]3O[C@H](CO)[C@@H](O[C@@H]4O[C@H](CO)[C@@H](O)[C@@H](O)[C@H]4O)[C@@H](O)[C@H]3O)cc2)N1c1ccc(F)cc1`, the inhibition was 28%.

As for `COC1OC(CS(=O)(=O)Oc2ccc(C[C@@H](CCC(O)c3ccc(F)cc3)CNc3ccc(F)cc3)cc2)C(O)C(O)C1O` (stereo partly specified), the inhibition is 3%.

In the case of `O=C1[C@H](CCC(O)c2ccc(F)cc2)[C@@H](c2ccc(O[C@@H]3O[C@H](CO)[C@@H](O[C@@H]4O[C@H](CO)[C@@H](O)[C@@H](O)[C@H]4O)[C@@H](O)[C@H]3O)cc2)N1c1ccc(F)cc1` (stereo partly specified), the inhibition is 27%.

As to `O=C1[C@H](CC[C@H](O)c2ccc(F)cc2)[C@@H](c2ccc(O[C@@H]3O[C@H](CO)[C@@H](O)[C@@H](O)[C@H]3O)cc2)N1c1ccc(F)cc1`, the inhibition was 14%.

With `COC1OC(CS(=O)(=O)Oc2ccc([C@@H]3[C@@H](CCC(O)c4ccc(F)cc4)C(=O)N3c3ccc(F)cc3)cc2)C(O)C(O)C1O` (stereo partly specified), the inhibition came out at 20%.

Regarding `O=C1[C@H](CCC(O)c2ccc(F)cc2)[C@@H](c2ccc(OCC3OC(CO)C(O)C(O)C3O)cc2)N1c1ccc(F)cc1` (stereo partly specified), the inhibition is 15%.

Turning to `O=C1[C@H](CCCc2ccc(F)cc2)[C@@H](c2ccc(OS(=O)(=O)C[C@@H]3O[C@H](CO)[C@@H](O[C@@H]4O[C@H](CO)[C@@H](O)[C@@H](O)[C@H]4O)[C@@H](O)[C@H]3O)cc2)N1c1ccc(F)cc1`, the inhibition worked out at 10%.

`CS(=O)(=O)Oc1ccc([C@@H]2[C@@H](CCC(O)c3ccc(F)cc3)CN2c2ccc(F)cc2)cc1` (stereo partly specified): the inhibition was determined as 22%.

In the case of `Fc1ccc(N2C[C@H](CCCc3ccccc3)[C@H]2c2ccccc2)cc1` (racemic), the inhibition stood at 2%.

Consider `CC(C)(C)Oc1ccc([C@@H]2[C@@H](CCC(O)c3ccc(F)cc3)C(=O)N2c2ccc(F)cc2)cc1` (stereo partly specified), for which the inhibition was determined as 10%.

Consider `O=S(=O)(CC1OC(CO)C(O)C(O)C1O)Oc1ccc([C@@H]2[C@@H](CCC(O)c3ccc(F)cc3)CN2c2ccc(F)cc2)cc1` (stereo partly specified), for which the inhibition is 20%.

On to `O=C1[C@H](CCC(O)c2ccc(F)cc2)[C@@H](c2ccc(OS(=O)(=O)c3ccccc3)cc2)N1c1ccc(F)cc1` (stereo partly specified), for which the inhibition worked out at 26%.

Take `O=C1[C@H](CC[C@H](O)c2ccc(F)cc2)[C@@H](c2ccc(OS(=O)(=O)C[C@@H]3O[C@H](CO)[C@@H](O[C@@H]4O[C@H](CO)[C@@H](O)[C@@H](O)[C@H]4O)[C@@H](O)[C@H]3O)cc2)N1c1ccc(F)cc1`: the inhibition is 41%.

With `COC1OC(CS(=O)(=O)Oc2ccc([C@@H]3[C@@H](CCCc4ccc(F)cc4)CN3c3ccc(F)cc3)cc2)C(O)C(O)C1O` (stereo partly specified), the inhibition was 4%.
